Source: PubChem BioAssay
Most compounds without a hit are left out; they make up all but 4.1% or so of the library.
Autophagy HCS – autophagy modulators in MEF cells, primary screen, imaging, high-content, MEF GFP-LC3; MEF GFP-LC3 puncta imaging; test concentration mostly 10 µM; calls only at 10 µM (by protocol); actives 0.98% (n = 190,000);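 active = percentage of spot-positive cells more than 3 SD above its plate mean, without a fluorescence outlier flag or 80% toxicity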
Dynein cargo inh – inhibitors of GR-EGFP nuclear translocation, primary screen, dynein cargo transport inhibitor project, imaging, high-content, 3617.4 mouse cells | test concentration mostly 20 µM; stimulated with dexamethasone, 1 µM; hits give low values | z-score, hits read low | actives 0.47% (n = 220,000) | AID 1381, 2008;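 active = plate z-score of nuclear minus cytoplasmic receptor signal below a set negative limit, without overly bright fluorescence or cell loss, cut at about -3.5 in these data, passing the limit was not always enough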;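 note: z-score of nuclear minus cytoplasmic ring GR-EGFP intensity difference per well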
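medium = tetracycline-free induction medium containing charcoal-stripped FBS | also added = 1.0 µM final dexamethasone stimulus | schedule = 48 h induction, 1 h compound, 30 min dex at 37 °C | technique = fixed, Hoechst-stained cells imaged at 10x for EGFP | measure = GR-EGFP nuclear translocation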
Redox H2O2 prof – compounds producing H2O2 with reducing agent – biochemical, NIH compound library profiling, artefact control for MLSCN library redox annotation, primary screen. DTT-dependent redox cycling H2O2, phenol red/HRP absorbance; 100% = 100 µM peroxide control, 0% = buffer. activation, % at 10 µM. actives 0.03% (n = 200,000). AID 878, 2007;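 active = activation of at least 50% relative to the plate's high and low controls in the primary single-dose screen; inactive = activation below 50%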;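 note: compound incubated with DTT at 0.8 mM final as the reducing agent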
ROMK mod – ROMK potassium channel modulators, primary screen, cell-based, thallium flux, MLSMR library. B-score at 10 µM. actives 2% (n = 130,000). Tet-inducible ROMK, thallium flux fluorescence; actives lie on both sides;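 active = signal ratio slope over the read window, or its plate-corrected B-score, at least 3 SD from the plate mean, either direction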;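 note: B-score of the F/F0 ratio slope over 7 to 12 s after thallium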
Cl transport mod – KCC2 cotransporter modulators, thallium flux, primary screen, cell-based, HEK293 KCC2, FluoZin-2 fluorescence, MLSMR | actives 2.2% (n = 190,000) | B-score of Tl+ flux slope (higher = more flux/activation; lower = inhibition) at 10 µM | Solute carrier family 12 member 5 (Homo sapiens), Q9H2X9 | KCC2 cells, thallium flux FluoZin-2 fluorescence;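 active = thallium flux slope and its plate-corrected score both differing from the plate sample mean at a set confidence after two filtering rounds, in either direction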;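 note: slope of fluorescence scaled to starting intensity during 10 to 20 s after thallium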
Numbers stand for hits; 0 = inactive; - = no result shown; + = active, no number.

SMILES	Autophagy HCS	Dynein cargo inh	Redox H2O2 prof	ROMK mod	Cl transport mod
COC(CNC(=O)c1ccc(-n2c(=S)[nH]c3ccccc3c2=O)cc1)OC	0	0	0	0	0
OCc1nc2ccccc2n1CCCOc1ccc(Br)cc1	0	0	0	-	-2.9
Cc1c(Br)cc(C(=O)OC2CCN(C)CC2)c(C)c1C	+	0	0	-	0
CC(Sc1nnc2ccccn12)C(=O)NCc1ccc2c(c1)OCO2 (stereo unspecified)	0	0	0	0	0
O=C(CNC(=O)c1ccco1)OCC(=O)c1ccc(Cl)cc1Cl	0	0	0	0	-
CSC(=S)N/N=C/c1ccccc1	0	0	0	6.2	170
Cc1cc(-c2nnc(SCC(=O)Nc3nccs3)o2)no1	-	0	-	-	0
CCOc1ccc(NC(=O)CSc2nc3ccccc3c(=O)n2CCCC(=O)NCCCN2CCCC2=O)cc1	0	0	0	0	0
COc1ccccc1NC(=O)C1=C(C)NC(SCC(=O)c2ccc(C)cc2)=C(C#N)C1c1ccco1 (stereo unspecified)	+	0	0	0	-
COC(=O)N/N=C/c1ccccc1	0	0	0	0	0
Cc1ccc(C(C(=O)NC(C)(C)C)N(Cc2cccnc2)C(=O)C(=O)NC2CCCCC2)o1 (stereo unspecified)	0	0	0	0	0
CCCC(=O)Nc1cccc(-c2nc3ccccc3o2)c1	0	0	0	-	-
Cc1ccc(-c2cc(-c3n[nH]c(=S)o3)c3ccccc3n2)cc1	0	0	0	0	17
CC1=C(C)/C(=N\OS(=O)(=O)c2ccccc2)C=CC1=O	0	0	0	-4.3	-
COC(=O)c1ccc2nc(C)c(C)nc2c1	0	0	0	-	0
C=CCn1c(SCc2nc3sc(C(=O)O)c(C)c3c(=O)[nH]2)nnc1-c1ccccc1	+	0	0	0	0
N/C(=N\OC(=O)COc1ccc(Cl)cc1Cl)c1ccncc1	0	0	0	0	0
CN(C)CCn1c(N)nc2ccccc21	-	0	-	-	0
CO/N=C/C(=N\Nc1ccc(C)cc1)C(=O)c1ccc(OC)cc1	+	0	0	0	0
CCOC(=O)c1c(NS(=O)(=O)c2ccc(Br)cc2)sc2c1CCC2	0	0	0	3.1	118
COCCCNC(=O)C(=O)C1C(=O)Nc2ccccc21 (stereo unspecified)	0	0	0	0	0
CC1=C([N+](=O)[O-])C(c2ccccc2)C2=C(N1)c1ccccc1C2=O (stereo unspecified)	+	0	0	0	0
Cc1ccc[n+](CC(=O)c2ccc(NC(=O)c3ccccc3)cc2)c1	0	0	0	0	0
Cc1ccc(N2CC(C(=O)N3CCN(c4ccccc4)CC3)CC2=O)cc1 (stereo unspecified)	0	0	0	-	0
Clc1ccc(C2=Nn3c(nnc3-c3n[nH]c4c3CCC4)SC2)cc1	+	0	0	-	0
SMILES	Autophagy HCS	Dynein cargo inh	Redox H2O2 prof	ROMK mod	Cl transport mod
O=C(N/C(=C\c1ccc(-c2ccccc2)o1)C(=O)N1CCOCC1)c1ccccc1	0	0	0	-3	-7.3
Cc1cc2cccc(C)c2nc1SCC(=O)NNC(=O)c1ccco1	0	0	0	0	0
COC(=O)[C@@]1(Cc2ccccc2)[C@H]2c3cc(C(=O)N4CCCC4)n(CCSCCO)c3C[C@H]2CN1C(=O)c1ccccc1	+	0	0	0	0
O=C1CC(/C=C/c2ccccc2)=Nc2ccccc2N1	0	0	0	0	-
Cc1ccc(NNC(=O)c2ccc(Cl)cc2)nn1	-	0	-	-	0
C=CCn1c(CSCc2ccc(Cl)cc2)nnc1SCC(=O)NCc1ccccc1	0	0	0	-3	0
O=C(/C=C/c1cc([N+](=O)[O-])ccc1OC(F)F)Nc1cccc(OC(F)F)c1	0	0	0	-	0
COc1ccc(/C=C2\N=C(SC)NC2=O)cc1	0	0	0	0	16
